# Laboratory results: PubChem BioAssay AID652260 (The Scripps Research Institute Molecular Screening Center, 2013)
# Out of some 3,500 compounds screened, about 1,000 (29%) were called active. Only a sample is shown. Unmarked numbers belong to inactive results.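 How the source made its calls: active means activation above its plate's cutoff, the mean activation of tested wells plus 3 SD (cut at about 7.9% in these data); inactive means the rest.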
# Experiment: SMARCA2 (BRM) function activators, confirmation, cell-based, luminescence, triplicate (AID 652260)
# Settings: MG213 cells, MMTV-luciferase with dexamethasone, overnight, at 9.1 µM, hits give high values, DMSO wells 0%, reference activator 100%, MG213 cells expressing E1A, Rb sequestered
# In short: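 Schedule – compound exposure 24 h at 37 °C after 1-day dexamethasone priming · Assay system – MG213 MMTV-luciferase reporter cells · Amount – 600 cells in each well · Detection – luciferase luminescence (OneGlo) · Dosing – 9.1 µM single dose · Buffer or medium – assay medium with 2.5% FBS plus 0.1 µM dexamethasone · Benchmarks – DMSO and reference activator wells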
row,SMILES,activation
1,Cc1noc(C)c1/C=N/Nc1ccc2ccccc2n1,4.24%
2,CC1CCCCC1NC(=O)CN1CCC(O)(c2ccc3c(c2)OCO3)CC1 (stereo not given),-0.84%
3,CCOc1cccc2c1OC1(CCCCC1)N1N=C(c3cccnc3)CC21 (stereo not given),2.8%
4,O=C(c1cccs1)C1C(c2ccc(Br)cc2)NC(=S)NC1(O)C(F)(F)F (stereo not given),5.35%
5,Fc1ccc(CNc2nc3ccccc3n3nnnc23)cc1,1.53%
6,COc1ccc(-c2cc(-c3ccc(N)cc3)nc(N)c2C#N)cc1OC,-1.93%
7,CN(C)C(=S)N=c1ssc(=S)n1Cc1ccco1,15.4% (active)
8,COc1cccc(C(=O)Nc2nc3ccc(S(C)(=O)=O)cc3s2)c1,2.8%
9,Cc1ccc(F)c(NC(=O)CCc2ccccc2)c1,5.33%
10,O=[N+]([O-])c1ccc2c(c1)Nc1nc3ccccc3nc1N2,24.9% (active)
11,COc1ccc(-c2csc(Cc3nc(O)cs3)n2)cc1,-15.4%
12,O=C(c1cc(-c2ccccc2O)on1)N1CCCC1,1.4%
13,COc1ccc(/C=N/NC(=O)c2cc(-c3cccc(C)c3)nc3ccccc23)cc1O,1.04%
14,CCCCNC(=O)C1CCC(CNS(=O)(=O)c2ccc(NC(C)=O)cc2)CC1 (stereo not given),-3.14%
15,COCn1c(COc2ccccc2)nc2ccccc21,8.62% (active)
16,Cc1cc(C)c2nc3nc(C)cc(C)c3c(N)c2c1,60% (active)
17,CCc1ccc[n+](-c2nc([O-])sc2C=O)c1,-1.34%
18,CCc1ccc(NC2Nc3cc(C)nn3S2)cc1 (stereo not given),8.74% (active)
19,CCOC(=O)C(C)n1cnc2c(nnn2-c2cccc(OC)c2)c1=O (stereo not given),4.29%
20,COc1ccc(NC(=O)c2sccc2SCC#N)cc1,0.37%
21,O=C(CCCCCn1c(=S)[nH]c2ccsc2c1=O)NC1CCCCC1,1.02%
22,CCCCCCOC(=O)NCC(O)c1ccccc1 (stereo not given),12.4% (active)

row,SMILES,activation
1,CC(C)CCNC(=O)c1ccc2c(Cl)c3c(nc2c1)CCC3,2.09%
2,Cc1cc(C)c2nc(NC(=O)C3CCCO3)sc2c1 (stereo not given),9.52% (active)
3,O=C(NCC1CCCO1)c1cc2c(s1)CCCC2 (stereo not given),11% (active)
4,COc1cccc(-c2nc3cc(C)ccc3o2)c1,7.4%
5,COc1ccc(CC2c3cc(OC)c(OC)cc3CC[N+]2(C)CCC(=O)OCCCCCOC(=O)CC[N+]2(C)CCc3cc(OC)c(OC)cc3C2Cc2ccc(OC)c(OC)c2)cc1OC (stereo not given),8.77% (active)
6,CCCC(=O)N1c2ccc(-c3csc(N)n3)cc2CC1C (stereo not given),8.32% (active)
7,CCC(C)N(C)C1CCN(C(=S)Nc2ccc(OC)cc2)CC1 (stereo not given),1.96%
8,O=C(N[C@H]1CC[C@H](CC(=O)N2CCCCC2)O[C@@H]1CO)c1cccc(F)c1,0.05%
9,CCOC(=O)Nc1ccc(NC(=O)OCC)cc1,-0.46%
10,Cc1nc(N=C(N)N)nc2c(C)cccc12,40.3% (active)
11,CN(C)S(=O)(=O)c1ccc2oc(SCC(=O)Nc3ccccc3F)nc2c1,7.95% (active)
12,Cc1cc(O)c(NC(=O)c2ccc(C)c([N+](=O)[O-])c2)cc1C,5.6%
13,CN(C)c1nc(=Nc2cccc(Cl)c2)ss1,-15.3%
14,CCC1CCC/C1=N\NC(=O)c1ccc(Cl)cc1 (stereo not given),2.31%
15,Cn1c(-c2ccc(F)cc2)cc2onc(-c3ccccc3Cl)c2c1=O,-3.34%
16,Cc1ccc(-c2nc3ccc(Br)cn3c2Cc2ccccc2C(F)(F)F)cc1,0.37%
17,O=C(Nc1ccc(F)cc1)c1cc2c(s1)CCCC2,9.06% (active)
18,O=C(Nc1ccc(NC(=O)c2cccs2)cn1)c1ccco1,2.8%
19,COc1ccc(Cn2c(C)c(C)c(C#N)c2NC(=O)Nc2ccc(F)cc2)cc1,4.61%
20,C/C(CC(=O)NC(C)(C)C)=N\NC(=O)c1ccco1,5.29%
21,COc1cccc(C(=O)Nc2cc3c(cc2Br)OCCCO3)c1,9.25% (active)
22,NS(=O)(=O)c1ccccc1NC(=O)c1c(O)c2ccccc2[nH]c1=O,12.1% (active)

row,SMILES,activation
1,O=C(c1cc(-c2ccc(O)cc2)on1)N1CCOCC1,7.73%
2,Cc1ccnc(Nc2nc3ccccc3s2)n1,10% (active)
3,Cc1ccccc1C#CC1=CC(=O)CC(C)(C)C1,1%
4,CN1CCN(CCCNC(=O)c2ccc(/C=C3\Oc4ccccc4N(Cc4ccc(Cl)cc4)C3=O)cc2)CC1,3.44%
5,Cc1ccc(C(=O)Nc2nc3ccc(Cl)cc3s2)o1,3.69%
6,Cc1cc(=O)[nH]c(N/N=C/c2ccc3c(c2)OCCO3)n1,7.09%
7,COC(=O)c1ccc(NCc2cc(O)ccc2O)cc1,1.42%
8,Cc1nnc(NC(=O)Cn2c(=O)sc3ccccc32)s1,-3.31%
9,Cc1cc(C)nc(Nc2n[nH]c(-c3ccccc3N)n2)n1,5.41%
10,Cc1ccsc1-c1nc(CSCC(=O)NCCN2CCCC2)c(C)o1,-0.08%
11,Cn1cccc1/C=N/NC(=O)c1ccc(OC(F)(F)C(F)F)cc1,3.85%
12,CC(=O)Nc1cc(-c2ccc(N3CCN(C)CC3)cc2)cn2c(-c3ccc(F)cc3)cnc12,17.5% (active)
13,CC(=O)c1cccc(-c2cnc3c(NC=O)cc(-c4ccc(N5CCN(C)CC5)cc4)cn23)c1,16.5% (active)
14,Cc1ccc(-c2nc3ccc(Cl)cn3c2Cc2ccccc2)cc1,3.06%
15,COC(=O)C1C(=O)c2c([nH]c(C(=O)OCCSC)c2C)CC1C (stereo not given),6.36%
16,CCCn1nc(C(=O)Nc2ccc3nc(C)sc3c2)c2ccccc2c1=O,-0.9%
17,COc1c(O)cc2oc(-c3ccc(O)c(O)c3)cc(=O)c2c1O,12.6% (active)
18,CCCCc1ccc(NC(=S)N2CCCC(CO)C2)cc1 (stereo not given),6.12%
19,COc1ccc(C)cc1S(=O)(=O)N(CC(=O)Nc1cccc([N+](=O)[O-])c1)c1ccc(C)cc1,0.21%
20,COc1ccccc1OCC(=O)O/N=C(\N)c1ccccn1,10.6% (active)
21,CC1(C(=O)NS(=O)(=O)C2CC2)CCCN(C(=O)CSc2ccccc2)C1 (stereo not given),1.21%
